The results in this text go back to ChEMBL document CHEMBL1147231, “Cytotoxic and antimalarial beta-carboline alkaloids from the roots of Eurycoma longifolia” (J Nat Prod, 2003).

Converted amounts (≈) assume the structure as drawn. The source made the active and inactive calls. The calls are words filed in the database; no cut-off is given here.

The test system of one assay is A549. Briefly: Cytotoxicity against human A549 cells by SRB assay. Format: functional. To be noted: for EC50: Homo sapiens, A549, read-out: ED50 (the source's name). The method in brief: (§1)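 Sulforhodamine B assay on human lung (A549) and breast (MCF-7) cancer cell lines; ED50 taken as the compound concentration giving 50% reduction in absorbance at 562 nm relative to untreated cells.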
(In SRB staining, fixed cells bind dye roughly in proportion to their protein.)

Another assay has as its system MCF7. Put plainly: Cytotoxicity against human MCF7 cells by SRB assay. It is filed as functional. To be noted: for EC50: Homo sapiens, MCF7, read-out: ED50 (the source's name). The method in brief: as §1
In assay [1] the test system is Plasmodium falciparum. Briefly: Antimalarial activity against Plasmodium falciparum W2. It is filed as functional, organism-based. The method in brief: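 In vitro drug susceptibility measured by parasite incorporation of radiolabeled hypoxanthine (modified Desjardins method); mefloquine and chloroquine run in parallel as positive controls.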
For assay [2], the system named is Plasmodium falciparum. Put plainly: Antimalarial activity against Plasmodium falciparum D6. It is filed as functional, organism-based. Summed up:
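Drug susceptibility in vitro by modified Desjardins method with Milhous modifications. Read-out is parasite incorporation of radiolabelled hypoxanthine. Mefloquine and chloroquine were run in parallel as positive controls.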

For `O=C(O)CCc1nccc2c1[nH]c1ccccc12`, the outcome with A549 was inactive. In the assay on MCF7, the “inhibition (INH)” value is given as 8% and the EC50 was greater than 20 µg/mL.
The IC50 is the point on the concentration scale where inhibition reaches its midpoint. Take `COc1c(O)c2nccc3c4ccccc4n(c1=O)c23` [PICRASIDINE Q]: the EC50 in the assay on A549 was found to be 16.2 µg/mL (≈ 60.8 µM); in the assay with MCF7, 18.1 µg/mL (≈ 68 µM). The half-maximal inhibitory concentration (IC50) was 3.52 µg/mL (≈ 13.2 µM) in the assay with Plasmodium falciparum [1] and 2.96 µg/mL (≈ 11.1 µM) in the assay with Plasmodium falciparum [2].
On to `COc1ccc2c(c1)[nH]c1c(CCC(=O)O)nccc12`, for which, in the assay with A549, the “inhibition (INH)” value stood at 7% and the EC50 was greater than 20 µg/mL. Besides, in the assay on MCF7, the “inhibition (INH)” value was found to be 15% and the EC50 was greater than 20 µg/mL.
On to `O=c1ccc2nccc3c4ccc(O)cc4n1c23`, for which the values for the EC50 in the assay with A549 and with MCF7 were 10 µg/mL (≈ 42.3 µM) and 19.6 µg/mL (≈ 83 µM), respectively. This compound had a half-maximal inhibitory concentration (IC50) in the assay on Plasmodium falciparum [1] of 2.34 µg/mL (≈ 9.89 µM).
`COc1ccc2c3cc[n+]([O-])c4ccc(=O)n(c2c1)c34`: the figures for the EC50 in the assay with A549 and in the assay on MCF7 were 18.5 µg/mL (≈ 69.5 µM) and 18.9 µg/mL (≈ 71 µM), respectively.
For the compound `O=c1ccc2nccc3c4ccccc4n1c23` [CANTHIN-6-ONE], the figures for the EC50 in the assay with A549 and in the assay on MCF7 were 3.6 µg/mL (≈ 16.3 µM) and 7.3 µg/mL (≈ 33.1 µM), respectively. In the assay on Plasmodium falciparum [1], the midpoint of inhibition, the IC50, lay at 2.24 µg/mL (≈ 10.2 µM).
With `COc1ccc2c3ccnc4ccc(=O)n(c2c1)c43`, in the assay on A549, the “inhibition (INH)” value stood at 55% and the EC50 was less than 2.5 µg/mL. In addition, the EC50 with MCF7 amounted to 4.5 µg/mL (≈ 18 µM).
